In ChEMBL document CHEMBL4007460, “17β-Hydroxywithanolides as Sensitizers of Renal Carcinoma Cells to Tumor Necrosis Factor-α Related Apoptosis Inducing Ligand (TRAIL) Mediated Apoptosis: Structure-Activity Relationships” (J Med Chem, 2017):
Activity calls are given as the source filed them. The calls are words filed in the database; no cut-off is given here.

Key:
[1] = system: ACHN; test: Cytotoxicity in human ACHN cells assessed as viable cells at 1250 to 5000 nM after 48 hrs by MTS assay; assay type: cell-based; conditions: 5 µM
[2] = system: UO-31; test: Sensitization of TRAIL-induced apoptosis in human UO31 cells assessed as reduction in cell viability at 125 to 500 nM preincubated for 2 hrs followed by addition of TRAIL measured after 18 hrs by MTS assay; assay type: functional, cell-based
How it was run: (§1)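 Caki-1, SN12C or UO-31 renal cells seeded 5000/well, grown overnight at 37 °C, pretreated with compound across a concentration range for 2 h, then TRAIL 50 ng/mL added for 18 h more at 37 °C. Medium: RPMI, 5% FCS with supplements. Viable cells by MTS (2 h, A490); growth inhibition = (media − treatment)/media ×100. Triplicate, ≥3 experiments.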

[3] = system: ACHN; test: Cytotoxicity in human ACHN cells assessed as reduce cell number after 48 hrs by MTS assay; assay type: cell-based
How it was run: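 ACHN cells exposed to compound for 48 h at 37 °C; viable cell number by MTS read-out. Triplicate determinations; IC50 (concentration reducing cell number by 50%) from 3 independent experiments, ± SD.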

[4] = system: ACHN; test: Induction of BIP expression in human ACHN cells at 2.5 to 5 uM measured after 24 hrs by Western blotting method; assay type: functional, cell-based
[5] = system: SN12C; test: Sensitization of TRAIL-induced apoptosis in human SN12C cells assessed as reduction in cell viability at 125 to 500 nM preincubated for 2 hrs followed by addition of TRAIL measured after 18 hrs by MTS assay; assay type: functional, cell-based; how it was run: as §1
[6] = system: ACHN; test: Sensitization of TRAIL-induced apoptosis in human ACHN cells assessed as reduction in cell viability preincubated for 2 hrs followed by addition of TRAIL measured after 18 hrs by MTS assay; assay type: functional, cell-based
How it was run: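 ACHN cells were seeded at 5000/well and rested overnight at 37 °C, in RPMI with 5% FCS, glutamine, NEAA, pyruvate, HEPES and 2-mercaptoethanol. Compound pretreatment ran 2 h, then TRAIL was added to 50 ng/mL for 18 h at 37 °C. Viability was read by MTS (2 h, A490). IC50 values (cell number reduced 50%) came from dose-response curves; triplicates, at least 3 independent experiments, ± SD.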

[7] = system: ACHN; test: Sensitization of TRAIL-induced apoptosis in human ACHN cells assessed as increase in caspase8 activation at 125 to 1000 nM preincubated for overnight followed by addition of TRAIL for 90 mins measured after 18 hrs by Western blot analysis; assay type: functional, cell-based
How it was run: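 ACHN cells plated 1.5×10^6/well, grown overnight, treated overnight (18 h) with compound at 125–1000 nM, then TRAIL for 90 min before RIPA lysis (with zVAD-FMK). 20 μg protein immunoblotted for pro- and cleaved caspase-8 and caspase-3; GAPDH loading control. TRAIL given as 200 ng/mL in methods, 50 ng/mL in legend.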

[8] = system: CAKI-1; test: Sensitization of TRAIL-induced apoptosis in human Caki1 cells assessed as reduction in cell viability at 125 to 500 nM preincubated for 2 hrs followed by addition of TRAIL measured after 18 hrs by MTS assay; assay type: functional, cell-based; how it was run: as §1
[9] = system: ACHN; test: Reduction cFLIP level in human ACHN cells at 500 nM after 18 hrs by Western blot analysis; assay type: functional, cell-based
How it was run: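 ACHN cells (RPMI, 5% FBS) plated 1.5×10^6/well, grown overnight at 37 °C, then exposed to compound at 500 nM for 18 h. Lysed in RIPA with protease/phosphatase inhibitors and zVAD-FMK; 20 μg protein per lane immunoblotted with anti-FLIP (7F10); GAPDH as loading control.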

[10] = system: ACHN; test: Induction of HSP70 expression in human ACHN cells at 2.5 to 5 uM measured after 24 hrs by Western blotting method; assay type: functional, cell-based
[11] = system: ACHN; test: Induction of CHOP expression in human ACHN cells at 2.5 to 5 uM measured after 24 hrs by Western blotting method; assay type: functional, cell-based
[12] = Glutathione reactivity in DMSO assessed as formation of MIchael adduct with GSH at pH 7.4 after 24 hrs in presence of NAC by HPLC method
How it was run: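 Withanolide (2.12 μM in DMSO, 0.5 mL) mixed with equal volume of 4.24 μM GSH or NAC solution at pH 7.4, 37 °C. Aliquots taken at 0, 0.5, 2, 4, 8, 24 h, stored −80 °C; unreacted withanolide quantified by C18 HPLC (H2O with 40 mM NH4OAc–MeOH gradient, UV 230 nm) using peak area.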

[13] = system: ACHN; test: Induction of DR5 expression in human ACHN cells by Western blotting method; assay type: functional, cell-based
[14] = system: ACHN; test: Reduction cFLIP level in human ACHN cells at 125 to 1000 nM after 18 hrs by Western blot analysis
[15] = system: ACHN; test: Reduction cFLIP level in human ACHN cells at 125 to 1000 nM after 16 hrs by Western blot analysis; assay type: functional, cell-based
[16] = system: ACHN; test: Sensitization of TRAIL-induced apoptosis in human ACHN cells assessed as increase in caspase8 activation at 125 to 1000 nM preincubated for overnight followed by addition of TRAIL for 90 mins measured after 6 hrs by Western blot analysis; assay type: functional, cell-based

SMILES	Activity [1]	Activity [2]	Activity [3]	Activity [4]	Activity [5]	IC50 [6] [nM]	Activity [7]	Activity [8]	Activity [9]	Activity [10]	Activity [11]	Activity [12]	Activity [13]	Activity [14]	Activity [15]	Activity [16]
CC1=C(C)C(=O)O[C@@H]([C@](C)(O)[C@]2(O)CC[C@@]3(O)[C@@H]4C[C@H]5O[C@]56CC=CC(=O)[C@]6(C)[C@H]4CC[C@]23C)C1 [WITHANOLIDE E]	Non-Toxic	Active	Toxic	inactive	Active	489	Active	Active	Active	inactive	inactive	Active	inactive	–	–	–
CC1=C(CO)C(=O)O[C@@H]([C@@H](C)[C@H]2CC[C@H]3[C@@H]4C[C@H]5O[C@]56[C@@H](O)C=CC(=O)[C@]6(C)[C@H]4CC[C@]23C)C1 [WITHAFERIN A]	Toxic	inactive	–	Active	inactive	> 2000	inactive	inactive	–	Active	Active	Active	inactive	inactive	–	–
CC(=O)O[C@H]1C=CC(=O)[C@]2(C)[C@H]3CC[C@]4(C)[C@](O)([C@@](C)(O)[C@H]5CC(C)=C(C)C(=O)O5)CC[C@@]4(O)[C@@H]3C[C@H]3O[C@]132	–	–	Toxic	–	–	76	–	–	Active	–	–	Active	–	–	–	–
CC(=O)OCC1=C(C)C[C@H]([C@@H](C)[C@H]2CC[C@H]3[C@@H]4C[C@H]5O[C@]56[C@H](OC(C)=O)C=CC(=O)[C@]6(C)[C@H]4CC[C@]23C)OC1=O	–	–	–	Active	–	–	–	–	–	Active	Active	–	–	–	inactive	–
CC1=C(C)C(=O)O[C@@H]([C@](C)(O)[C@]2(O)CC[C@@]3(O)[C@@H]4C[C@H]5O[C@]56[C@H](O)C=CC(=O)[C@]6(C)[C@H]4CC[C@]23C)C1	Non-Toxic	Active	Toxic	–	Active	67	Active	Active	Active	–	–	Active	inactive	–	–	–
CC(=O)OC[C@]12CC[C@H]3[C@@H](C[C@H]4O[C@]45CC=CC(=O)[C@]35C)[C@]1(O)CC[C@@]2(O)[C@@](C)(O)[C@H]1CC(C)=C(C)C(=O)O1	Non-Toxic	Active	Toxic	inactive	Active	164	Active	Active	Active	inactive	inactive	Active	inactive	–	–	Active
